Assay results pooled from the literature.
PIK3CA C420R: Phosphatidylinositol 4,5-bisphosphate 3-kinase catalytic subunit alpha isoform (PIK3CA, Homo sapiens, UniProt P42336, C420R)
PIK3CA I800L: Phosphatidylinositol 4,5-bisphosphate 3-kinase catalytic subunit alpha isoform (PIK3CA, Homo sapiens, UniProt P42336, I800L)
PIK3CA H1047L: Phosphatidylinositol 4,5-bisphosphate 3-kinase catalytic subunit alpha isoform (PIK3CA, Homo sapiens, UniProt P42336, H1047L)
PIK3CA H1047Y: Phosphatidylinositol 4,5-bisphosphate 3-kinase catalytic subunit alpha isoform (PIK3CA, Homo sapiens, UniProt P42336, H1047Y)
PIK3CA E542K: Phosphatidylinositol 4,5-bisphosphate 3-kinase catalytic subunit alpha isoform (PIK3CA, Homo sapiens, UniProt P42336, E542K)
PIK3CA: Phosphatidylinositol 4,5-bisphosphate 3-kinase catalytic subunit alpha isoform (PIK3CA, Homo sapiens, UniProt P42336)
PIK3CA Q546K: Phosphatidylinositol 4,5-bisphosphate 3-kinase catalytic subunit alpha isoform (PIK3CA, Homo sapiens, UniProt P42336, Q546K)
PIK3CA E545A: Phosphatidylinositol 4,5-bisphosphate 3-kinase catalytic subunit alpha isoform (PIK3CA, Homo sapiens, UniProt P42336, E545A)

| Structure (SMILES) | target | observed | method | tested at | remaining binding |
| --- | --- | --- | --- | --- | --- |
| O=C(NCC1CCOCC1)c1n[nH]cc1NC(=O)c1c(F)cccc1F | PIK3CA C420R | binding | competition with immobilised ligand | 1 µM | 100% |
| O=C(NCCCN1CCOCC1)c1ccc(Nc2nccc(-c3cc4ccccc4s3)n2)cc1 | PIK3CA I800L | binding | competition with immobilised ligand | 1 µM | 13% |
| CCN1CCN(Cc2ccc(C(=O)Nc3ccc(C)c(Oc4ccc5c(c4)CC(=O)N5)c3)cc2C(F)(F)F)CC1 | PIK3CA H1047L | binding | competition with immobilised ligand | 1 µM | 100% |
| Nc1ncc2c(n1)-c1c([nH]c3ccc(C#CC4CC4)cc13)CCCC2 | PIK3CA H1047Y | binding | competition with immobilised ligand | 1 µM | 75% |
| O=C(c1ccc(Nc2ncc(Cl)c(-c3ccc(Cl)s3)n2)cc1)N1CCC(N2CCCC2)CC1 | PIK3CA C420R | binding | competition with immobilised ligand | 1 µM | 100% |
| CN(C(=O)c1ccccc1)c1cc(N(C)c2ccc3c(c2)CCc2ccc(C(=O)NCCN4CCOCC4)cc2C3=O)ccc1F | PIK3CA I800L | cell-free assay | competition with immobilised ligand | 1 µM | 62% |
| CC1CCCN1c1nccc(-c2cnn3ncccc23)n1 (stereo not shown) | PIK3CA I800L | binding | – | 1 µM | 88% |
| C=CC(=O)N1CCC(C(=O)NCC(=O)N2CCN(c3nc(-c4cnc(N)nc4C(F)F)nc(N4CCOCC4)n3)CC2)CC1 | PIK3CA H1047Y | binding | competition with immobilised ligand | 1 µM | 5.9% |
| O=C(N[C@H]1CCCCC/C=C\C2C[C@@]2(C(=O)O)NC(=O)[C@@H]2C[C@@H](Oc3ccncc3)CN2C1=O)OC1CCCC1 (stereo partly shown) | PIK3CA E542K | binding | competition with immobilised ligand | 1 µM | 96% |
| C[C@@H](c1ccc(-n2cnc3c(N)ncnc32)cc1)N1CCc2nn(C)c(Cc3ccccc3)c2C1=O | PIK3CA | binding | competition with immobilised ligand | 0.1 µM | 82% |
| O=C(c1ccc(Nc2nccc(-c3cc4ccccc4s3)n2)cc1)N1CCC(N2CCCC2)CC1 | PIK3CA H1047L | binding | competition with immobilised ligand | 1 µM | 100% |
| COc1cnc(Nc2cccc(S(N)(=O)=O)c2)nc1N1CCN(c2ccccc2)CC1 | PIK3CA H1047Y | binding | competition with immobilised ligand | 1 µM | 74% |
| Cc1cnc(Nc2ccc(C(=O)N3CCC(N4CCCC4)CC3)cc2)nc1-c1cc2ccccc2s1 | PIK3CA H1047L | binding | competition with immobilised ligand | 1 µM | 97% |
| CCS(=O)(=O)c1cc2cc(C[C@](O)(CC(C)(C)c3ccc(F)cc3C(N)=O)C(F)(F)F)[nH]c2cn1 | PIK3CA H1047L | cell-free assay | competition with immobilised ligand | 1 µM | 96% |
| C[C@H]1CCN(c2nccc(-c3cnn4ncccc34)n2)C1 | PIK3CA Q546K | binding | – | 1 µM | 85% |
| CNC(=O)[C@@H]1CC[C@@H](n2c(-c3ccc4cnccc4c3)nc3ccc(C(=O)NCc4cccc(C(N)=O)c4)cc32)C1 | PIK3CA Q546K | binding | competition with immobilised ligand | 1 µM | 100% |

| Structure (SMILES) | target | observed | method | tested at | remaining binding |
| --- | --- | --- | --- | --- | --- |
| O=C(NCc1ncc(C(F)(F)F)cc1Cl)c1ccc2c(c1)C1(CCS(=O)(=O)CC1)[C@@H](C1CC1)N2S(=O)(=O)c1ccc(F)cc1 | PIK3CA Q546K | cell-free assay | competition with immobilised ligand | 1 µM | 72% |
| COc1cnc(Nc2cccc(S(N)(=O)=O)c2)nc1N1CCN(c2ccccc2)C(=O)C1 | PIK3CA C420R | binding | competition with immobilised ligand | 1 µM | 95% |
| CN(CCCC(F)(F)F)c1nccc(-c2cnn3ncccc23)n1 | PIK3CA C420R | binding | – | 1 µM | 100% |
| O=C(Nc1cccnn1)N1CC(C/C=C/c2cncc(Oc3ccc(C(F)(F)F)cn3)n2)C1 | PIK3CA C420R | cell-free assay | competition with immobilised ligand | 1 µM | 66% |
| c1cncc(-c2cccc(Nc3nccc(NC4CCCCC4)n3)c2)c1 | PIK3CA H1047L | binding | competition with immobilised ligand | 10 µM | 100% |
| O=c1nc(-c2ccccn2)sc2ccccc12 | PIK3CA E545A | cell-free assay | competition with immobilised ligand | 1 µM | 92% |
| O=C(Nc1c[nH]nc1C(=O)NC1CCNCC1)c1cc(F)cc(F)c1 | Phosphatidylinositol 4,5-bisphosphate 3-kinase catalytic subunit alpha isoform (PIK3CA, Homo sapiens, UniProt P42336, M1043I) | binding | competition with immobilised ligand | 1 µM | 100% |
| CN(C)c1nccc(-c2cnn3ncccc23)n1 | PIK3CA | binding | – | 1 µM | 97% |
| COc1ncc2cc3ccccc3nc2c1C#N | PIK3CA C420R | cell-free assay | competition with immobilised ligand | 5 µM | 78% |
| Cc1cnn2ncc(-c3ccnc(N(C)C)n3)c2c1 | PIK3CA E542K | binding | – | 1 µM | 79% |
| CN(C)C(=O)Cn1cc(-c2nc([C@@](C)(c3ccc(-c4cnc(N)nc4)cc3)C3CC3)no2)cn1 | PIK3CA E542K | cell-free assay | competition with immobilised ligand | 1 µM | 79% |
| N[C@@H]1CCN(c2nccc(-c3cnn4ncccc34)n2)C1 | PIK3CA | binding | – | 1 µM | 100% |
| O=C(NCCCN1CCOCC1)c1ccc(Nc2ncc(Cl)c(-c3ccc(Cl)s3)n2)cc1 | PIK3CA E542K | binding | competition with immobilised ligand | 1 µM | 100% |
| CO[C@@H](C)c1c(Nc2ccc([C@@H](N(C)C(=O)C3CCS(=O)(=O)CC3)C(F)(F)F)cc2)cnc2cc(Cl)nn12 | PIK3CA H1047L | cell-free assay | competition with immobilised ligand | 1 µM | 98% |
| F[C@@H]1CCN(c2nccc(-c3cnn4ncccc34)n2)C1 | PIK3CA E545A | binding | – | 1 µM | 92% |
